Experiments:
[1] = Cmax in HIV-1 infected children aged 2.1 to 12.8 years at 8 mg/kg, po every 24 hrs coadministered with 8 mg/kg abacavir by HPLC; conditions: human, in vivo
[2] = AUC (0 to tau) in HIV-1 infected children aged 2.1 to 12.8 years at 8 mg/kg, po every 24 hrs coadministered with 8 mg/kg abacavir by HPLC; conditions: human, plasma
[3] = Cmax in HIV-1 infected children aged 2.5 to 14 years at 8 mg/kg, po every 24 hrs coadministered with 240 mg/m2 of didanosine and efavirenz by HPLC; format: ADME, organism-based; parameters: dose 8 mg/kg, route oral; conditions: human, in vivo
In short: (§1)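 Treatment-naive children took once-daily oral lamivudine at 8 mg/kg (tablets or solution) at 6 p.m. without food, with didanosine 240 mg/m2 and weight-banded efavirenz. Blood was drawn after 15 days (38 children) or 2–5 months (11 children), either predose plus 1 and 3 h, or predose through 24 h. Plasma was kept at −70°C and assayed by HPLC-UV (LLOQ 0.025 mg/liter). Data were fitted with a two-compartment population model in NONMEM using FOCE.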

[4] = Cmax in HIV-1 infected children aged 6.9 years at 4 mg/kg, po every 12 hrs coadministered with nevirapine and stavudine by HPLC; format: ADME, organism-based; parameters: dose 4 mg/kg, route oral; conditions: human, in vivo
[5] = Cmax in HIV-1 infected children aged 2.1 to 12.8 years at 4 mg/kg, po every 12 hrs coadministered with 8 mg/kg abacavir by HPLC; format: ADME, organism-based; parameters: dose 4 mg/kg, route oral; conditions: human, in vivo
[6] = AUC (0 to tau) in HIV-1 infected children aged 2.5 to 4.8 years at 4 mg/kg, po every 12 hrs by HPLC; format: ADME, organism-based; parameters: dose 4 mg/kg, route oral; conditions: human, plasma
[7] = test system: Homo sapiens; experiment: AUC in HIV-1 infected children with body weight <17 kg at 10 mg/kg, po every 24 hrs coadministered with 240 mg/m2 of didanosine and efavirenz by HPLC; format: ADME, organism-based, Plasma; parameters: dose 10 mg/kg, route oral; conditions: in vivo
[8] = AUC (0 to tau) in HIV-1 infected children aged 6.9 years at 4 mg/kg, po every 12 hrs coadministered with nevirapine and stavudine by HPLC; format: ADME, organism-based; parameters: dose 4 mg/kg, route oral; conditions: human, plasma
[9] = AUC in HIV-1 infected children with body weight >17 kg at 8 mg/kg, po every 24 hrs coadministered with 240 mg/m2 of didanosine and efavirenz by HPLC; format: ADME, organism-based; parameters: dose 8 mg/kg, route oral; conditions: human, plasma
[10] = Cmax in HIV-1 infected children aged 8.5 to 12.3 years at 4 mg/kg, po every 12 hrs by HPLC; format: ADME, organism-based; parameters: dose 4 mg/kg, route oral; conditions: human, in vivo
[11] = AUC (0 to tau) in HIV-1 infected children aged 2.1 to 12.8 years at 4 mg/kg, po every 12 hrs coadministered with 8 mg/kg abacavir by HPLC; format: ADME, organism-based; conditions: human, plasma
[12] = AUC (0 to tau) in HIV-1 infected children aged 2.5 to 14 years at 8 mg/kg, po every 24 hrs coadministered with 240 mg/m2 of didanosine and efavirenz by HPLC; format: ADME, organism-based; parameters: dose 8 mg/kg, route oral; conditions: human, plasma
In short: as §1

[13] = AUC in HIV-1 infected children with body weight <17 kg at 8 mg/kg, po every 24 hrs coadministered with 240 mg/m2 of didanosine and efavirenz by HPLC; format: ADME, organism-based; parameters: dose 8 mg/kg, route oral; conditions: human, plasma
[14] = Cmax in HIV-1 infected children aged 2.5 to 4.8 years at 4 mg/kg, po every 12 hrs by HPLC; format: ADME, organism-based; parameters: dose 4 mg/kg, route oral; conditions: human, in vivo
[15] = AUC (0 to tau) in HIV-1 infected children aged 8.5 to 12.3 years at 4 mg/kg, po every 12 hrs by HPLC; format: ADME, organism-based; parameters: dose 4 mg/kg, route oral; conditions: human, plasma

Cmax [1]: 2090 ng/mL
AUC tau at 24 h [2]: 9800 ng·h/mL
Cmax [3]: 1700 ng/mL
Cmax [4]: 1330 ng/mL
Cmax [5]: 1110 ng/mL
AUC tau at 12 h [6]: 3710 ng·h/mL
AUC tau at 12 h [8]: 5420 ng·h/mL
Cmax [10]: 1840 ng/mL
AUC tau at 12 h [11]: 4440 ng·h/mL
AUC tau at 24 h [12]: 7800 ng·h/mL
Cmax [14]: 980 ng/mL
AUC tau at 12 h [15]: 6540 ng·h/mL
SMILES: Nc1ccn([C@@H]2CS[C@H](CO)O2)c(=O)n1 [LAMIVUDINE]
AUC [7]: 9800 ng·h/mL
AUC at 24 h [9]: 9100 ng·h/mL
AUC at 24 h [13]: 8100 ng·h/mL

— ChEMBL document CHEMBL1671698, “Is the recommended once-daily dose of lamivudine optimal in West African HIV-infected children?” (Antimicrob Agents Chemother, 2010)
